# Data from ChEMBL document CHEMBL1142894, “Preparation of 5-aryl-3-alkylthio-l,2,4-triazoles and corresponding sulfones with antiinflammatory-analgesic activity” (Bioorg Med Chem, 2007).
# The source made the active and inactive calls. The calls are words filed in the database; no cut-off is given here.
# Columns and labels:
# Mus musculus [1] = test: Analgesic activity against p-benzoquinone-induced abdominal constriction in Swiss albino mouse assessed as number of writhings at 200 mg/kg, po; type: functional, Abdomen
# How it was run: (§1)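 Test samples given orally in 0.5% CMC; vehicle to controls. 60 min later, 2.5% (v/v) p-benzoquinone in distilled water, 0.1 ml/10 g, given i.p. Mice housed singly; writhes counted for 15 min starting 5 min after injection. Activity is % change from vehicle controls. n = 6; mean ± SEM.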
# Mus musculus [2] = test: Antiinflammatory activity against carrageenan-induced paw edema in Swiss albino mouse assessed as swelling thickness at 50 mg/kg, po after 90 mins; type: functional
# How it was run: (§2)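 Oral dosing in 0.5% CMC; vehicle to controls. Then carrageenan (0.5 mg/25 ll, freshly suspended in 154 mM saline) injected into the right hind paw subplantar tissue; saline into the left paw. Right-left footpad thickness difference measured by dial gauge calliper every 90 min over 6 h. Inhibition % is relative to vehicle control. n = 6; mean ± SEM.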
# Mus musculus [3] = test: Antiinflammatory activity against carrageenan-induced paw edema in Swiss albino mouse assessed as swelling thickness at 25 mg/kg, po after 90 mins; type: functional; how it was run: as §2
# Mus musculus [4] = test: Antiinflammatory activity against carrageenan-induced paw edema in Swiss albino mouse assessed as swelling thickness at 25 mg/kg, po after 360 mins; type: functional; how it was run: as §2
# Mus musculus [5] = test: Antiinflammatory activity against carrageenan-induced paw edema in Swiss albino mouse assessed as swelling thickness at 200 mg/kg, po after 360 mins; type: functional; how it was run: as §2
# Mus musculus [6] = test: Inhibition of p-benzoquinone-induced writhing in Swiss albino mouse at 25 mg/kg, po relative to control; type: functional
# How it was run: (§3)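 Mice, n = 6 per group, dosed orally with a suspension in 0.5% sodium CMC. 60 min later, 0.1 ml/10 g of 2.5% […] p-benzoquinone in distilled water given ip. Abdominal writhes counted per animal for 15 min, starting 5 min after injection. Expressed as % change in mean writhing count versus vehicle controls.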
# Mus musculus [7] = test: Antiinflammatory activity against carrageenan-induced paw edema in Swiss albino mouse assessed as swelling thickness at 50 mg/kg, po after 270 mins; type: functional; how it was run: as §2
# Mus musculus [8] = test: Analgesic activity against p-benzoquinone-induced abdominal constriction in Swiss albino mouse assessed as number of writhings at 100 mg/kg, po; type: functional, Abdomen; how it was run: as §1
# Mus musculus [9] = test: Inhibition of carrageenan-induced paw edema in Swiss albino mouse at 200 mg/kg, po after 90 mins relative to control; type: functional; details: 1.5 h; how it was run: as §2
# Mus musculus [10] = test: Inhibition of carrageenan-induced paw edema in Swiss albino mouse at 50 mg/kg, po after 270 mins relative to control; type: functional; details: 4.5 h
# How it was run: (§4)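 Mice, n = 6 per group. Test agent given orally as a suspension in 0.5% sodium CMC in distilled water; controls received vehicle only. Afterwards, 0.5 mg/25 ll carrageenan in saline (154 mM NaCl) injected subplantar into the right hind paw, saline into the left. Right-minus-left footpad thickness measured by dial gauge caliper every 90 min for 6 h. Inhibition is relative to vehicle-control group means.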
# Mus musculus [11] = test: Antiinflammatory activity against carrageenan-induced paw edema in Swiss albino mouse assessed as swelling thickness at 25 mg/kg, po after 180 mins; type: functional; how it was run: as §2
# Mus musculus [12] = test: Gastric-ulcerogenic effect in Swiss albino mouse assessed as lesions at 25 mg/kg, po; type: functional, organism-based; parameters: dose 25 mg/kg
# How it was run: (§5)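 Mice killed under deep ether anesthesia 3 h after the writhing test; the oral dose in 0.5% CMC was the one used in that test. Stomachs removed, opened along the great curvature and examined under a dissecting microscope for lesions or bleeding. Reported as ratio of ulceration; n = 6.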
# Mus musculus [13] = test: Analgesic activity against p-benzoquinone-induced abdominal constriction in Swiss albino mouse assessed as number of writhings at 50 mg/kg, po; type: functional, Abdomen; how it was run: as §1
# Mus musculus [14] = test: Inhibition of carrageenan-induced paw edema in Swiss albino mouse at 100 mg/kg, po after 360 mins relative to control; type: functional; details: 6 h; how it was run: as §2
# Mus musculus [15] = test: Antiinflammatory activity against carrageenan-induced paw edema in Swiss albino mouse assessed as swelling thickness at 100 mg/kg, po after 270 mins; type: functional; how it was run: as §2
# Mus musculus [16] = test: Acute toxicity in Swiss albino mouse assessed as lethal effect at 200 mg/kg/day, po after 72 hrs; type: organism-based; parameters: route oral; details: in vivo
# How it was run: (§6)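 Oral single dose suspended in 0.5% carboxymethylcellulose, given after a 24 h fast; food and water returned 1 h after dosing. Vehicle-only controls. Mice observed at 1 h, then once daily for 72 h, for toxic signs and mortality.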
# Mus musculus [17] = test: Inhibition of carrageenan-induced paw edema in Swiss albino mouse at 50 mg/kg, po after 180 mins relative to control; type: functional; details: 3 h; how it was run: as §2
# Mus musculus [18] = test: Acute toxicity in Swiss albino mouse assessed as lethal effect at 25 mg/kg/day, po after 72 hrs; type: organism-based; parameters: route oral; details: in vivo; how it was run: as §6
# Mus musculus [19] = test: Antiinflammatory activity in Swiss albino mouse assessed as inhibition of carrageenan-induced paw edema at 50 mg/kg, po; type: functional
# Mus musculus [20] = test: Inhibition of p-benzoquinone-induced writhing in Swiss albino mouse at 100 mg/kg, po relative to control; type: functional; how it was run: as §3
# Mus musculus [21] = test: Antiinflammatory activity against carrageenan-induced paw edema in Swiss albino mouse assessed as swelling thickness at 200 mg/kg, po after 270 mins; type: functional; how it was run: as §2
# Mus musculus [22] = test: Antiinflammatory activity against carrageenan-induced paw edema in Swiss albino mouse assessed as swelling thickness at 100 mg/kg, po after 360 mins; type: functional; how it was run: as §2
# Mus musculus [23] = test: Inhibition of carrageenan-induced paw edema in Swiss albino mouse at 25 mg/kg, po after 90 mins relative to control; type: functional; details: 1.5 h; how it was run: as §2
# Mus musculus [24] = test: Inhibition of carrageenan-induced paw edema in Swiss albino mouse at 200 mg/kg, po after 180 mins relative to control; type: functional; details: 3 h; how it was run: as §2
# Mus musculus [25] = test: Inhibition of carrageenan-induced paw edema in Swiss albino mouse at 200 mg/kg, po after 270 mins relative to control; type: functional; details: 4.5 h; how it was run: as §2
# Mus musculus [26] = test: Inhibition of carrageenan-induced paw edema in Swiss albino mouse at 50 mg/kg, po after 360 mins relative to control; type: functional; details: 6 h; how it was run: as §4
# Mus musculus [27] = test: Antiinflammatory activity against carrageenan-induced paw edema in Swiss albino mouse assessed as swelling thickness at 200 mg/kg, po after 90 mins; type: functional; how it was run: as §2
# Mus musculus [28] = test: Inhibition of carrageenan-induced paw edema in Swiss albino mouse at 100 mg/kg, po after 270 mins relative to control; type: functional; details: 4.5 h; how it was run: as §2
# Mus musculus [29] = test: Antiinflammatory activity against carrageenan-induced paw edema in Swiss albino mouse assessed as swelling thickness at 200 mg/kg, po after 180 mins; type: functional; how it was run: as §2
# Mus musculus [30] = test: Gastric-ulcerogenic effect in Swiss albino mouse assessed as lesions at 100 mg/kg, po; type: functional, organism-based; parameters: dose 100 mg/kg; how it was run: as §5
# Mus musculus [31] = test: Antiinflammatory activity against carrageenan-induced paw edema in Swiss albino mouse assessed as swelling thickness at 100 mg/kg, po after 180 mins; type: functional; how it was run: as §2
# Mus musculus [32] = test: Antiinflammatory activity against carrageenan-induced paw edema in Swiss albino mouse assessed as swelling thickness at 50 mg/kg, po after 180 mins; type: functional; how it was run: as §2
# Mus musculus [33] = test: Antiinflammatory activity against carrageenan-induced paw edema in Swiss albino mouse assessed as swelling thickness at 50 mg/kg, po after 360 mins; type: functional; how it was run: as §2
# Mus musculus [34] = test: Inhibition of carrageenan-induced paw edema in Swiss albino mouse at 50 mg/kg, po after 90 mins relative to control; type: functional; details: 1.5 h; how it was run: as §4
# Mus musculus [35] = test: Inhibition of p-benzoquinone-induced writhing in Swiss albino mouse at 200 mg/kg, po relative to control; type: functional; how it was run: as §3
# Mus musculus [36] = test: Gastric-ulcerogenic effect in Swiss albino mouse assessed as lesions at 50 mg/kg, po; type: functional, organism-based; parameters: dose 50 mg/kg; how it was run: as §5
# Mus musculus [37] = test: Acute toxicity in Swiss albino mouse assessed as lethal effect at 50 mg/kg/day, po after 72 hrs; type: organism-based; parameters: route oral; details: in vivo; how it was run: as §6
# Mus musculus [38] = test: Analgesic activity against p-benzoquinone-induced abdominal constriction in Swiss albino mouse assessed as number of writhings at 25 mg/kg, po; type: functional, Abdomen; how it was run: as §1
# Mus musculus [39] = test: Antiinflammatory activity against carrageenan-induced paw edema in Swiss albino mouse assessed as swelling thickness at 25 mg/kg, po after 270 mins; type: functional; how it was run: as §2
# Mus musculus [40] = test: Inhibition of carrageenan-induced paw edema in Swiss albino mouse at 200 mg/kg, po after 360 mins relative to control; type: functional; details: 6 h; how it was run: as §2
# Mus musculus [41] = test: Inhibition of p-benzoquinone-induced writhing in Swiss albino mouse at 50 mg/kg, po relative to control; type: functional; how it was run: as §3
# Mus musculus [42] = test: Inhibition of carrageenan-induced paw edema in Swiss albino mouse at 25 mg/kg, po after 180 mins relative to control; type: functional; details: 3 h; how it was run: as §2
# Mus musculus [43] = test: Acute toxicity in Swiss albino mouse assessed as lethal effect at 100 mg/kg/day, po after 72 hrs; type: organism-based; parameters: route oral; details: in vivo; how it was run: as §6
# Mus musculus [44] = test: Antiinflammatory activity against carrageenan-induced paw edema in Swiss albino mouse assessed as swelling thickness at 100 mg/kg, po after 90 mins; type: functional; how it was run: as §2
# Mus musculus [45] = test: Inhibition of carrageenan-induced paw edema in Swiss albino mouse at 25 mg/kg, po after 360 mins relative to control; type: functional; details: 6 h; how it was run: as §2
# Mus musculus [46] = test: Inhibition of carrageenan-induced paw edema in Swiss albino mouse at 25 mg/kg, po after 270 mins relative to control; type: functional; details: 4.5 h; how it was run: as §2
# Mus musculus [47] = test: Inhibition of carrageenan-induced paw edema in Swiss albino mouse at 100 mg/kg, po after 90 mins relative to control; type: functional; details: 1.5 h; how it was run: as §2
# Mus musculus [48] = test: Inhibition of carrageenan-induced paw edema in Swiss albino mouse at 100 mg/kg, po after 180 mins relative to control; type: functional; details: 3 h; how it was run: as §2
smiles,measurement,setting,value
CCS(=O)(=O)c1nc(-c2ccccc2Cl)n[nH]1,Activity,Mus musculus [1],45.9
same,Activity,Mus musculus [2],36.2 10^-2mm
same,Activity,Mus musculus [3],47.2 10^-2mm
same,Activity,Mus musculus [4],61.5 10^-2mm
same,Activity,Mus musculus [5],56.5 10^-2mm
same,inhibition in vivo at 25 mg/kg,Mus musculus [6],25.7%
same,Activity,Mus musculus [7],41.4 10^-2mm
same,Activity,Mus musculus [8],23.4
same,inhibition in vivo at 200 mg/kg,Mus musculus [9],18.9%
same,inhibition in vivo at 50 mg/kg,Mus musculus [10],36.1%
same,Activity,Mus musculus [11],54.4 10^-2mm
same,Activity,Mus musculus [12],Active
same,Activity,Mus musculus [13],23.4
same,inhibition in vivo at 100 mg/kg,Mus musculus [14],44%
same,Activity,Mus musculus [15],35 10^-2mm
same,Activity,Mus musculus [16],Non-toxic
same,inhibition in vivo at 50 mg/kg,Mus musculus [17],39.7%
same,Activity,Mus musculus [18],Non-toxic
same,inhibition in vivo at 50 mg/kg,Mus musculus [19],37.9%
same,inhibition in vivo at 100 mg/kg,Mus musculus [20],50.5%
same,Activity,Mus musculus [21],51.9 10^-2mm
same,Activity,Mus musculus [22],38.5 10^-2mm
same,inhibition in vivo at 25 mg/kg,Mus musculus [23],11.3%
same,inhibition in vivo at 200 mg/kg,Mus musculus [24],22.9%
same,inhibition in vivo at 200 mg/kg,Mus musculus [25],19.9%
same,inhibition in vivo at 50 mg/kg,Mus musculus [26],43.8%
same,Activity,Mus musculus [27],43.1 10^-2mm
same,inhibition in vivo at 100 mg/kg,Mus musculus [28],40.5%
same,Activity,Mus musculus [29],45.8 10^-2mm
same,Activity,Mus musculus [30],Active
same,Activity,Mus musculus [31],33.8 10^-2mm
same,Activity,Mus musculus [32],35.8 10^-2mm
same,Activity,Mus musculus [33],40.5 10^-2mm
same,inhibition in vivo at 50 mg/kg,Mus musculus [34],31.9%
same,inhibition in vivo at 200 mg/kg,Mus musculus [35],10.7%
same,Activity,Mus musculus [36],Active
same,Activity,Mus musculus [37],Non-toxic
same,Activity,Mus musculus [38],38.2
same,Activity,Mus musculus [39],59.1 10^-2mm
same,inhibition in vivo at 200 mg/kg,Mus musculus [40],21.5%
same,inhibition in vivo at 50 mg/kg,Mus musculus [41],54.5%
same,inhibition in vivo at 25 mg/kg,Mus musculus [42],8.4%
same,Activity,Mus musculus [43],Non-toxic
same,Activity,Mus musculus [44],29.8 10^-2mm
same,inhibition in vivo at 25 mg/kg,Mus musculus [45],14.6%
same,inhibition in vivo at 25 mg/kg,Mus musculus [46],8.8%
same,inhibition in vivo at 100 mg/kg,Mus musculus [47],33.4%
same,inhibition in vivo at 100 mg/kg,Mus musculus [48],34.4%
